The source made the active and inactive calls. No cut-off for these calls is given here.
Legend:
[1] = biological target: Tyrosine-protein kinase Fyn (Homo sapiens) (UniProt P06241); assay: Inhibition of FYN (unknown origin) at 1 uM by Ambit Kinomescan binding assay relative to control; values are per cent of control
[2] = biological target: Cyclin-dependent kinase 2 homolog (Plasmodium falciparum (isolate K1 / Thailand)) (UniProt Q07785); assay: Inhibition of Plasmodium falciparum PK5 at 1 uM by Ambit Kinomescan binding assay relative to control; values are per cent of control
Chain of Cyclin-dependent kinase 2 homolog (Plasmodium falciparum (isolate K1 / Thailand)) (Q07785 whole entry): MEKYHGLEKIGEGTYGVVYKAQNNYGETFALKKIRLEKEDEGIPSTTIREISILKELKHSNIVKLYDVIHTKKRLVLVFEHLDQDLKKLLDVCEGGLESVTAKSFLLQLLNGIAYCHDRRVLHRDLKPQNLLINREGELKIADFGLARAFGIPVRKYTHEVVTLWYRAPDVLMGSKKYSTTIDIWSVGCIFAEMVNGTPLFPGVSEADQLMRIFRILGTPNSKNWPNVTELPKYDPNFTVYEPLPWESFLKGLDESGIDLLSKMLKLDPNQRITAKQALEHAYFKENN

[3] = biological target: Activin receptor type-1B (Homo sapiens) (UniProt P36896); assay: Inhibition of ACVR1B (unknown origin) at 10 uM by Ambit Kinomescan binding assay
Chain of Activin receptor type-1B (Homo sapiens) (P36896 whole entry): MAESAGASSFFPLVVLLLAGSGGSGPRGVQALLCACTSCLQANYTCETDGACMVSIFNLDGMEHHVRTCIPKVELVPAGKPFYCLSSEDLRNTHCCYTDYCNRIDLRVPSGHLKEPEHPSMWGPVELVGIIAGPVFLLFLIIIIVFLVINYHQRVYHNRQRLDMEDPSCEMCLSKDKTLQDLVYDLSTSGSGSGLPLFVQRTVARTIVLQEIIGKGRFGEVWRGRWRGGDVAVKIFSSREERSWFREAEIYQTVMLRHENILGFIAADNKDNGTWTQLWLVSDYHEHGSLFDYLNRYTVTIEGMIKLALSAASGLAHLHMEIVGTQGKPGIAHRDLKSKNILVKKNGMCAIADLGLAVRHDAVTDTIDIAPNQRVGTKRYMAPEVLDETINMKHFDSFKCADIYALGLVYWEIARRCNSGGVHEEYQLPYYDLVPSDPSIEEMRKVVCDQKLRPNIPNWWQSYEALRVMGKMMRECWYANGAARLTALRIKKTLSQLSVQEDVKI

[4] = biological target: Serine/threonine-protein kinase PLK1 (Homo sapiens) (UniProt P53350); assay: Inhibition of PLK1 (unknown origin) at 10 uM by Ambit Kinomescan binding assay
Chain of Serine/threonine-protein kinase PLK1 (Homo sapiens) (P53350 whole entry): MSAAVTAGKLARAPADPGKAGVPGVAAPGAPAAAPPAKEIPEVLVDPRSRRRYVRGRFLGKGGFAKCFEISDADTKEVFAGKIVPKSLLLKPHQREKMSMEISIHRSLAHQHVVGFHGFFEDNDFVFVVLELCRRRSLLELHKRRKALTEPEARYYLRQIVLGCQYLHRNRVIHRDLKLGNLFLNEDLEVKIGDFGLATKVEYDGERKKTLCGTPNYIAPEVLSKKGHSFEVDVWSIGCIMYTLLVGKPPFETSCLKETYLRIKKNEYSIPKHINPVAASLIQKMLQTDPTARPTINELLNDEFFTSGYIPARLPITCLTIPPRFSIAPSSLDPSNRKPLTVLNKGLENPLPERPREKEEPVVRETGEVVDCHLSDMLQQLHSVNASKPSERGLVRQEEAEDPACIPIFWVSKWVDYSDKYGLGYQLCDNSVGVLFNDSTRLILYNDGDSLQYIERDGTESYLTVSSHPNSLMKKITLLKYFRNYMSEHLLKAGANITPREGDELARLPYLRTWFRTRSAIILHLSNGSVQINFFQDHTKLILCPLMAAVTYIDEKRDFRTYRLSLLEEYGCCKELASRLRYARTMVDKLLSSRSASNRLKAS

[5] = biological target: Rho-associated protein kinase 1 (Homo sapiens) (UniProt Q13464); assay: Inhibition of ROCK1 Lys2 labeling site in human A-375 cells at 0.5 uM by KiNativ Profiling analysis relative to control; assay type: cell-based
Chain of Rho-associated protein kinase 1 (Homo sapiens) (Q13464 2-1354 limits assumed): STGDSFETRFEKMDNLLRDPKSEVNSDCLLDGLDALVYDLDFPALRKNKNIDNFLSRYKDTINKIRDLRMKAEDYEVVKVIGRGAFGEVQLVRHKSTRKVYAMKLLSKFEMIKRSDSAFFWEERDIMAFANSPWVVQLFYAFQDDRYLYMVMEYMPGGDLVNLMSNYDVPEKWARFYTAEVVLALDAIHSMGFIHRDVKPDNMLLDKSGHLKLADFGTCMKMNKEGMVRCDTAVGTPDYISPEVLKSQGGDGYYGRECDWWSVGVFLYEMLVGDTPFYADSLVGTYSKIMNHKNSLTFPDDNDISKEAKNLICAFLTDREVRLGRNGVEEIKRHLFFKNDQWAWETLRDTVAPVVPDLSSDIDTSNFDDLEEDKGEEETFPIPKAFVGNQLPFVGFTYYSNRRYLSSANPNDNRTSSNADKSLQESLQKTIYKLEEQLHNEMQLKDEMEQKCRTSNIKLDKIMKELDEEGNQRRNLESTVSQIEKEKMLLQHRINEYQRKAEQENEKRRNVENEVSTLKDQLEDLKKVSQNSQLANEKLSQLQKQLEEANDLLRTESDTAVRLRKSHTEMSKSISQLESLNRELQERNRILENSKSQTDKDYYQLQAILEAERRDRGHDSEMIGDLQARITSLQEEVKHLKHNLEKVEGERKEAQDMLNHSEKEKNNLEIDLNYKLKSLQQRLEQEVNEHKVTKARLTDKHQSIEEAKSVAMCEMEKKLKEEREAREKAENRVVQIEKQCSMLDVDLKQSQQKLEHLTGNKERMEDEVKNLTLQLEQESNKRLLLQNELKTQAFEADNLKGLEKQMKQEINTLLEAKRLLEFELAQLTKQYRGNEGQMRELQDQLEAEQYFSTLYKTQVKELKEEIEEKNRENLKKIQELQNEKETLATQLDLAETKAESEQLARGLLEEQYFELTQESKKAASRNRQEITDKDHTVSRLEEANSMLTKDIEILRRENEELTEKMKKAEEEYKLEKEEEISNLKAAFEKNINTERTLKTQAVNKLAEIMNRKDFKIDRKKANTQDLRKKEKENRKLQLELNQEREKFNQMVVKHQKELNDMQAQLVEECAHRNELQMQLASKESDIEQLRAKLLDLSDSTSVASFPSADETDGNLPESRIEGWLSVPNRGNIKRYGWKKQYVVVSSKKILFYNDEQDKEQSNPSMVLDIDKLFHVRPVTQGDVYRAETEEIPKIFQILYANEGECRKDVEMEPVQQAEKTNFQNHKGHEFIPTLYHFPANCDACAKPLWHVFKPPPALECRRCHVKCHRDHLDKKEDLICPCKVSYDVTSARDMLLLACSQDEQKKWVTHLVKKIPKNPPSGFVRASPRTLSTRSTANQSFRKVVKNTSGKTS
Outline: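 Live A375 melanoma cells were treated with compound at 5 or 0.5 μM, then lysed. Lysates were labeled with a lysine-reactive ATP or ADP-biotin probe. Read-out was the compound's protection of kinase labeling sites from probe labeling (KiNativ).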

[6] = biological target: T1, Serine/threonine-protein kinase ULK1 (Homo sapiens) (UniProt O75385); assay: Inhibition of ULK1 Lys2 labeling site in human A-375 cells at 0.5 uM by KiNativ Profiling analysis relative to control; assay type: cell-based
T1 sequence (whole entry): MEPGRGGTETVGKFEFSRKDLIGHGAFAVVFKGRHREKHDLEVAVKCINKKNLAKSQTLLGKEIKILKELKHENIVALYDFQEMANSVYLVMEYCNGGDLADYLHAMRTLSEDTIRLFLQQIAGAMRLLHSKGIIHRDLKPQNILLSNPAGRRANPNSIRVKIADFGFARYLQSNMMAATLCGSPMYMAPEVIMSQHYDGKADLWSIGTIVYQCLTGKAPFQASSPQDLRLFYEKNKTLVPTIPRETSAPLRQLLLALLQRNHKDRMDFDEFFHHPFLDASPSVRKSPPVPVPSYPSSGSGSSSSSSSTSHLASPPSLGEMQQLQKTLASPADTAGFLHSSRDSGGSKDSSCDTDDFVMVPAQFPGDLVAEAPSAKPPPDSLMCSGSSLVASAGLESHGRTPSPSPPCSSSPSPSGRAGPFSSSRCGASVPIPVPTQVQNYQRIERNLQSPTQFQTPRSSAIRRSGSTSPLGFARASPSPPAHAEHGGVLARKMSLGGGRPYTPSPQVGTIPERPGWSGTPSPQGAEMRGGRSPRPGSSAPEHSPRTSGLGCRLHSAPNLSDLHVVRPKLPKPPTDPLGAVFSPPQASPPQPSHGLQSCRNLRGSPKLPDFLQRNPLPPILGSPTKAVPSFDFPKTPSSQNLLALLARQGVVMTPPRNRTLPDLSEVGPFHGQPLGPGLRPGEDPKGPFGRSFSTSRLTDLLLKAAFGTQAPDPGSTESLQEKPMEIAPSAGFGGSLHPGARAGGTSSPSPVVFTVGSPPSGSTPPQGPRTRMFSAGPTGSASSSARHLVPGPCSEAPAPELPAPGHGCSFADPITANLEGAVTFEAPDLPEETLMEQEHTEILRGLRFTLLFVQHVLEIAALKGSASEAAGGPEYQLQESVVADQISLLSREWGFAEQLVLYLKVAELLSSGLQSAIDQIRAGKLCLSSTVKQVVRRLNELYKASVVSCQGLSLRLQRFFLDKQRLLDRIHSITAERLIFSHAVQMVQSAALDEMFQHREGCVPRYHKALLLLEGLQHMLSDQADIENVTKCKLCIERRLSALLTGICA

[7] = biological target: T2, Acylglycerol kinase, mitochondrial (Homo sapiens) (UniProt Q53H12); assay: Inhibition of AGK ATP labeling site in human Huh-7 cells at 10 uM by KiNativ Profiling analysis relative to control; assay type: cell-based
T2 sequence (whole entry): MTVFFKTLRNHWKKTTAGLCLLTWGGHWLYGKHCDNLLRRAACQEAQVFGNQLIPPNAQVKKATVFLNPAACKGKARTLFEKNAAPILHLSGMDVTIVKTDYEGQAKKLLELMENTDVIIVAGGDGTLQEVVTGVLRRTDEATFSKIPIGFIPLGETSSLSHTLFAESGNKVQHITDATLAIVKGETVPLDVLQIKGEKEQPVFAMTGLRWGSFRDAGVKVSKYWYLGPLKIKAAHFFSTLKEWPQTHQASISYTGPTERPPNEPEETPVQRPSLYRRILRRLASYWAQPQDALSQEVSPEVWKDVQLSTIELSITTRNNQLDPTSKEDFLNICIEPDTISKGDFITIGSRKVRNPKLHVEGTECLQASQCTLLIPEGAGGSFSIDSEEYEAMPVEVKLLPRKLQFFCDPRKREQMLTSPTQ

[8] = biological target: Calcium/calmodulin-dependent protein kinase type II subunit gamma (Homo sapiens) (UniProt Q13555); assay: Inhibition of CAMK2g K1 labeling site harbouring KTSTQEYAAKIINTK in human Huh-7 cells at 1 uM by KiNativ Profiling analysis relative to control; assay type: cell-based
[9] = biological target: RPS6KA1/RPS6KA2/RPS6KA3 (Homo sapiens) (UniProt P51812+Q15349+Q15418); assay: Inhibition of RSK1/2/3 Domain 1 K2 labeling site harbouring DLKPENILLDEEGHIK in human Huh-7 cells at 1 uM by KiNativ Profiling analysis relative to control; assay type: cell-based
[10] = Inhibition of TLK1/2 K2 labeling site in human Huh-7 cells at 1 uM by KiNativ Profiling analysis relative to control; conditions: condition cancer
[11] = biological target: Tyrosine-protein kinase receptor Tie-1 (Homo sapiens) (UniProt P35590); assay: Inhibition of TIE1 (unknown origin) at 10 uM by Ambit Kinomescan binding assay relative to control; values are per cent of control
Chain of Tyrosine-protein kinase receptor Tie-1 (Homo sapiens) (P35590 whole entry): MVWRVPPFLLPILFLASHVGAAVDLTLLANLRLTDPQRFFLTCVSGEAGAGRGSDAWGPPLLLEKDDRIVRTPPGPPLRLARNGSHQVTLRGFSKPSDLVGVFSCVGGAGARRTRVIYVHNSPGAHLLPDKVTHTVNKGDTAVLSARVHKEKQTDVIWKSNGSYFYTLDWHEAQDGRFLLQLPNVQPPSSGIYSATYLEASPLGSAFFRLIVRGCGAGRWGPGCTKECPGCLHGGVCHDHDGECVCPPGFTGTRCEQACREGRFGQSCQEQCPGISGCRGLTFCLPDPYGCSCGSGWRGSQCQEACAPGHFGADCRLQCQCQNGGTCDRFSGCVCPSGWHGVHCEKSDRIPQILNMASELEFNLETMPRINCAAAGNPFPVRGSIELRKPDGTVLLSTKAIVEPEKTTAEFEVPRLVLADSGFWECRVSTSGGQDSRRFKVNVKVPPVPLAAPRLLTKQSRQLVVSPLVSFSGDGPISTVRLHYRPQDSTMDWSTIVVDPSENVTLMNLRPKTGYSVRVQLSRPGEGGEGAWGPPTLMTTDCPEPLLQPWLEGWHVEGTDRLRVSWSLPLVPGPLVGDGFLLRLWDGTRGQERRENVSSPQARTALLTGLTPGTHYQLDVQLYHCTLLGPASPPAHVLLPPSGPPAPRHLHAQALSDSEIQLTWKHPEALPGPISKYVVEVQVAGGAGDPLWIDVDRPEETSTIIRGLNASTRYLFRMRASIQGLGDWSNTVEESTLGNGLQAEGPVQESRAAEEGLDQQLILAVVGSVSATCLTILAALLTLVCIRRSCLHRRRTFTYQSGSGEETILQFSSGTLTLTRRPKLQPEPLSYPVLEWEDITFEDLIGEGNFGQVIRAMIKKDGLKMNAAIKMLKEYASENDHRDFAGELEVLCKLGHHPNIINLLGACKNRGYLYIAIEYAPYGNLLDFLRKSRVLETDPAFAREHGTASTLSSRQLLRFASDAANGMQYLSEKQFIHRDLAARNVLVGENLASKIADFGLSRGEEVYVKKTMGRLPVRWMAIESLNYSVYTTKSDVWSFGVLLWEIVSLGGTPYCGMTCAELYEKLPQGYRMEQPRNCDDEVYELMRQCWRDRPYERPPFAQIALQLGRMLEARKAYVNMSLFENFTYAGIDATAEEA

[12] = biological target: Cyclin-dependent kinase 1 (Homo sapiens) (UniProt P06493); assay: Inhibition of CDC2 Lys2 labeling site in human Huh-7 cell lysate at 1 uM by KiNativ Profiling analysis relative to control; assay type: subcellular
Chain of Cyclin-dependent kinase 1 (Homo sapiens) (P06493 whole entry, looked up): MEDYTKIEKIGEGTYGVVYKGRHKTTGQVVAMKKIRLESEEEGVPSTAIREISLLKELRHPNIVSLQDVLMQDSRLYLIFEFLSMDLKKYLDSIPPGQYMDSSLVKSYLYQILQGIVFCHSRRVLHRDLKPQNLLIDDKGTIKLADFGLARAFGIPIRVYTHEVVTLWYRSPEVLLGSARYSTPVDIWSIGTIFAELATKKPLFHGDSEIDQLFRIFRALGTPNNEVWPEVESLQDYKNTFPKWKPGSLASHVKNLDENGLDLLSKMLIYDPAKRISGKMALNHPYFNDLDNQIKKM

Chain of Tyrosine-protein kinase Fyn (Homo sapiens) (P06241 2-537 limits assumed): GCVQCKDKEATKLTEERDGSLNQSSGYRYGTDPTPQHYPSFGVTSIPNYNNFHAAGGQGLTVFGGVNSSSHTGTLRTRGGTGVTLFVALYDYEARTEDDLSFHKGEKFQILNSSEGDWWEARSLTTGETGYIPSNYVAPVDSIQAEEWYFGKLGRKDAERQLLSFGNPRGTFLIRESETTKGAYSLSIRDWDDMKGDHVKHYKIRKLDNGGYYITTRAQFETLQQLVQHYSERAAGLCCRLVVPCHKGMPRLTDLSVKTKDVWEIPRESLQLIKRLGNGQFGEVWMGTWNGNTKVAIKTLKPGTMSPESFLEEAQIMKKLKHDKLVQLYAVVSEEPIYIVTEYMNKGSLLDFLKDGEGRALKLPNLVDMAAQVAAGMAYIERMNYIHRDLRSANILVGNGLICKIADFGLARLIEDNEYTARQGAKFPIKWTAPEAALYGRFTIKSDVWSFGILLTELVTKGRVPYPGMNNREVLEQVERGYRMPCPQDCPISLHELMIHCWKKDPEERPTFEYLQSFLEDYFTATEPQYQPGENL

SMILES: CCN1CCN(Cc2ccc(NC(=O)c3ccc(C)c(/C=C/c4cnc5[nH]ccc5c4OC)c3)cc2C(F)(F)F)CC1
- percent of control [1]: 5.2%
- residual activity [2]: 100%

SMILES: CCN1CCN(Cc2ccc(NC(=O)c3ccc(C)c(Oc4ccnc5[nH]ccc45)c3)cc2C(F)(F)F)CC1
- inhibition [3]: inactive
- inhibition [4]: inactive
- inhibition [5]: 2.3%
- inhibition [6]: -6.3%
- inhibition [7]: inactive
- inhibition [8]: 1.3%
- inhibition [9]: 5%
- inhibition at 1 µM [10]: -1.1%
- residual activity [11]: 0.95%

SMILES: CNc1cc(Oc2cc(C(=O)Nc3cc(N4CCN(C)CC4)cc(C(F)(F)F)c3)ccc2C)ncn1
- inhibition [12]: 0.4%
